Screening results from PubChem BioAssay.
Tn6 DDE FP: disrupts Tn6 cyclic peptide binding to fibrin D-Dimer-E complex | Fibrin DD(E) TRITC-Tn6 fluorescence polarization displacement | P02675 | 0.21% of 370,000 active | inhibition, % at 8.3 µM;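 active = inhibition above a per-campaign cutoff: mean of compounds within control limits plus 3 SD, cut at about 15% in these data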;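 note: 0% = median of all compound wells on the plate and 100% = blocking peptide control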
DDE Tn7 FP inh: disrupts Tn7 cyclic peptide binding to fibrin D-Dimer-E complex; FP displacement of FITC-Tn7 peptide from fibrin DD(E); 0% = median of compound wells per plate; 0.13% of 370,000 active; AID 720508; inhibition, % at 8.3 µM; P02675;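 active = inhibition above the mean of compounds falling within the control limits plus 3 SD of them, cut at about 14% in these data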;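 note: 0% = plate median of compound wells and 100% = 10 µM Aha-Tn7 peptide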
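Measure: % inhibition scaled between sample-field median and high-control FP; Test system: human fibrin DD(E); Quantity: 2 µM final DD(E) protein; Doses: one dose, 8.3 µM nominal; Schedule: compound with protein 10 min, then 3 h after probe, room temperature; Detection: fluorescence polarization; Medium: Tris buffer with calcium and detergent, pH 7.8.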
PLC-beta3 inh: PLC-beta3 (human) inhibition, primary screen; 0.18% of 370,000 active; AID 720704; Q01970; Purified PLC-beta3, fluorogenic substrate, fluorescence; inhibition, % at 12.2 µM; in the data active = inhibition above about 11%;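 note: 0% = median of compound wells on plate and 100% = full blocker control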
Target sequence (Q01970 whole entry, looked up): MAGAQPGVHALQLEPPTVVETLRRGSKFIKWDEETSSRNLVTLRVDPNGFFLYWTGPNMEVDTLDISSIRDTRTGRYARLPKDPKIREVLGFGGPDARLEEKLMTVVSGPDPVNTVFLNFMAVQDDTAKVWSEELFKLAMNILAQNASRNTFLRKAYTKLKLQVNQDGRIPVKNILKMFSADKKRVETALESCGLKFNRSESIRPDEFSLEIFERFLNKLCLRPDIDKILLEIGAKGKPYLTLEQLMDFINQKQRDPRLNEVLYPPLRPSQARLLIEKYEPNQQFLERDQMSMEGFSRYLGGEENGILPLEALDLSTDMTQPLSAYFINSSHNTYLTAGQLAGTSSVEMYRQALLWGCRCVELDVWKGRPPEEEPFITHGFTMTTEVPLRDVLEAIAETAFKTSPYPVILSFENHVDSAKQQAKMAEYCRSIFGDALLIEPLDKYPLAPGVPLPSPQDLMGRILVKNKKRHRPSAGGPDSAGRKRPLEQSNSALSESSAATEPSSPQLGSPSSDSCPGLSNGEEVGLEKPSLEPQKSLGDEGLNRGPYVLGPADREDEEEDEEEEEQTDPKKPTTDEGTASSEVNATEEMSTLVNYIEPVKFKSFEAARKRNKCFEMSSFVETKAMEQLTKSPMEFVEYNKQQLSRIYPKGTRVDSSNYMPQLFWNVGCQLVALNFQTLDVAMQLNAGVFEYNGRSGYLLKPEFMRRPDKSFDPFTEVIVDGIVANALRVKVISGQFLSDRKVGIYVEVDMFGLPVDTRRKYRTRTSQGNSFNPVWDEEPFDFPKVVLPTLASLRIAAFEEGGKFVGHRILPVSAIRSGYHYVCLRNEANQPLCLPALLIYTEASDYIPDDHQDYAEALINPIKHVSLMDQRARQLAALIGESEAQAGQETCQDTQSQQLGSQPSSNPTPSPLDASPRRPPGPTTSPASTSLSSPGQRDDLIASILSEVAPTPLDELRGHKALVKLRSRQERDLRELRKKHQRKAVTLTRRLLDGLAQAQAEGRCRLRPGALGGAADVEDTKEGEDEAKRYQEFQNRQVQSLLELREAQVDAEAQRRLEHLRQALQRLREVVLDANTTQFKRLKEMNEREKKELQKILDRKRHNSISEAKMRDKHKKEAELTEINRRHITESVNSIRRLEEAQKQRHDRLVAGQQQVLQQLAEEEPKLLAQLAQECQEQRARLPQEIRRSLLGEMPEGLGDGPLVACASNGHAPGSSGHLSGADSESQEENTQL
ADAM10 inh: inhibitors of human ADAM10; O14672; recombinant ADAM10, EDANS/DABCYL FRET peptide cleavage, 3 h; inhibition, % at 7 µM; 0.62% of 370,000 active; AID 720582;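 active = inhibition above a per-campaign cutoff equal to the mean of compounds falling between control-based bounds plus 3 SD, cut at about 20% in these data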;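 note: 0% = DMSO wells while the 100% control is not disclosed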
ADAM17 inh: inhibitors of human ADAM17; P78536; recombinant ADAM17, EDANS/DABCYL FRET peptide cleavage; inhibition, % at 6.95 µM; 0.83% of 370,000 active;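 active = inhibition above the mean of compounds lying between control limits plus 3 SD, set per campaign, cut at about 8.5% in these data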;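 note: 0% = DMSO-only wells as the low control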
PLCg1 inh: PLC-gamma1 (human) inhibition, primary screen. purified PLC-gamma1, fluorogenic substrate, fluorescence. inhibition, % at 12.2 µM. 0.84% of 370,000 active. P19174; in the data active = inhibition above about 9.5%
ADAM10 ctr: inhibits human ADAM10 in ADAM17 exosite counter-screen; shares compounds with ADAM17 inh; recombinant ADAM10, EDANS/DABCYL FRET peptide cleavage, 3 h; inhibition, % at 6.95 µM; 47% of 2,900 active; AID 743256;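 active = mean inhibition over the triplicate runs exceeds the activity threshold set in the earlier primary screen, cut at about 20% in these data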;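 note: 0% = DMSO wells and 100% = marimastat wells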
ADAM17 confirm: confirmation of inhibitors of human ADAM17. shares compounds with ADAM17 inh. inhibition, % at 6.95 µM. 65% of 2,900 active. recombinant ADAM17, EDANS/DABCYL QFRET peptide cleavage;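 active = mean inhibition across replicates above the hit cutoff set in the primary screen, cut at about 8.5% in these data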;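 note: 0% = DMSO wells and 100% = marimastat wells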
An asterisk follows results filed as active; i = inactive; . = no result shown. An excerpt weighted towards active compounds, which were near 2.3% of everything screened.

SMILES | Tn6 DDE FP | DDE Tn7 FP inh | PLC-beta3 inh | ADAM10 inh | ADAM17 inh | PLCg1 inh | ADAM10 ctr | ADAM17 confirm
CC(C)(C)c1ccc(OC(=O)c2ccc3nsnc3c2)cc1 | -1 | 2 | -1 | 7 | -6 | 0 | . | .
CCCNC(=O)C1(C)CCN1C(=O)c1ccccc1CCc1ccccc1 (centres undefined) | -3 | -4 | 3 | 7 | 8.8* | 3 | -3 | 0
CCCN1C/C(=C/c2ccc3c(c2)OCO3)C(=O)/C(=C/c2ccc3c(c2)OCO3)C1 | -6 | 5 | -1 | -7 | 10* | -4 | 4 | 28*
CSCCC(NC(=O)c1cccc(S(=O)(=O)N2CCOCC2)c1)c1nc2ccccc2[nH]1 (centres undefined) | 0 | -11 | -4 | 3 | 10* | 4 | 14 | 7
COc1ccc(S[C@]2(C(=O)N3CCCC3)CC(=O)N(C(=O)/C=C/c3ccccc3)[C@@H]2c2ccc(OC)cc2)cc1 | -2 | -5 | 2 | 5 | 2 | -2 | . | .
CCOC(=O)/C(C#N)=C1\C=CN(C)C(C)=N1 | 4 | 8 | 2 | 2 | 0 | 5 | . | .
CCCC(=O)N1CC2(C)CN(C(=O)CCC)CC(CCC)(C1)C2=O | -2 | 5 | 7 | 8 | 12* | 4 | 5 | 5
O=C(CSc1nnc(SCc2cccc3ccccc23)s1)N/N=C/c1c[nH]c2ccccc12 | -6 | -14 | 1 | 16 | 12* | 3 | 17 | 9.9*
CCOC(=O)C1CCCN(C(=O)C2CCC(CNS(=O)(=O)c3ccc(NC(C)=O)cc3)CC2)C1 (centres undefined) | -1 | -2 | 4 | 7 | 3 | 3 | . | .
COc1cc(SC)ccc1C(=O)NCCOc1ccc(C)c(C)c1 | -2 | 0 | 1 | 13 | 8.8* | 0 | 19 | 12*
CN(CCOC(=O)c1cc2ccccc2o1)C1CN(Cc2cn(Cc3ccccc3F)nn2)S(=O)(=O)C1 (centres undefined) | 3 | 4 | 2 | 1 | 2 | -4 | . | .
C[C@H](CO)N1C[C@H](C)[C@H](CN(C)C(=O)Nc2ccc(F)cc2)OCc2ccccc2-c2c(n(C)c3ccccc23)C1=O | -1 | 0 | -1 | 8 | -1 | 7 | . | .
COc1ccc(CCN(Cc2ccccn2)C(=S)Nc2ccccc2Cl)cc1OC | -9 | 4 | 0 | 8 | 8.7* | 3 | 10 | 8
O=C(OC12CCCN(C1)/C(=C/c1ccccc1)C2)C1CCCC1 (centres undefined) | 0 | -3 | -1 | -8 | -2 | 1 | . | .
CN(CC(=O)Nc1ccc(Cl)c(C(F)(F)F)c1)C(=O)c1ccc(OCC2CCCO2)cc1 (centres undefined) | 8 | 4 | -15 | 13 | 8.7* | 3 | 25* | 9.7*
CC(=O)c1cccc(NC(=O)COC(=O)CCC(=O)c2ccc(F)cc2)c1 | -1 | -8 | 5 | -3 | 8.9* | 6 | 0 | 4
COc1ccccc1NC(=O)Cn1nc(-c2ccc(Cl)cc2)c2ccccc2c1=O | 0 | -1 | 6 | 14 | 8.7* | -22 | 14 | 14*
O=S(=O)(NCCC(c1ccc(F)cc1)c1ccco1)c1ccccc1 (centres undefined) | 1 | 5 | 1 | 15 | 13* | 1 | 18 | 11*
Cc1ccc(CC2(c3ccccc3)NC(=O)NC2=O)cc1 (centres undefined) | -3 | 2 | 3 | -9 | 18* | 1 | -6 | 18*
CCCCCCn1c(=O)n2n(c1=O)[C@@H]1CN(S(=O)(=O)c3ccc(C)cc3)C[C@]1(O)[C@@H](OC(=O)NCc1ccc(OC)c(OC)c1)C2 | -8 | 0 | 2 | 17 | 9.8* | 3 | 23* | 14*
O=C(NCc1ccccc1)c1nc[nH]c1C(=O)NCc1ccccc1 | -1 | -3 | -8 | 9 | 1 | 1 | . | .
CCOC(=O)NC(=O)/C(C#N)=C\Nc1ccc(Cl)cc1Cl | -2 | -3 | 2 | -2 | -1 | -3 | . | .
CCCCN(CCCC)S(=O)(=O)c1ccc(NC(=O)c2cccs2)cc1 | -15 | -3 | 1 | 16 | 12* | 1 | 32* | 16*
Cc1ccc(C)c(N(CC(=O)Nc2ccccc2C(=O)NCc2ccco2)S(=O)(=O)c2ccccc2)c1 | 2 | -5 | -2 | 12 | 9.6* | 5 | 23* | 16*
C#Cc1ccc([C@@H]2C=C(C(=O)Nc3ccccc3)O[C@H](OCC)[C@H]2CCCO)cc1 | 0 | -9 | 3 | 16 | 11* | 5 | 11 | 8
SMILES | Tn6 DDE FP | DDE Tn7 FP inh | PLC-beta3 inh | ADAM10 inh | ADAM17 inh | PLCg1 inh | ADAM10 ctr | ADAM17 confirm
O=C(COc1cccc(Oc2ccccc2)c1)Nc1ccc(SC(F)F)cc1 | 0 | -6 | -1 | 18 | 10* | 1 | 32* | 18*
CCCCOCCCNC(=O)C[C@H]1C[C@@]2(C(=O)OC)C(=C[C@H](C(C)C)O[C@@H]2C2CC2)N(CCc2ccc(OC)c(OC)c2)C1=O | 8 | 3 | 1 | -1 | -2 | -1 | . | .
CC(C)C1COC(c2cccn2Cc2ccccc2Cl)=N1 (centres undefined) | 1 | -8 | 2 | -3 | 2 | 0 | . | .
COc1ccccc1C1CC(c2ccc(Br)cc2)=NN1C(=O)c1cccnc1 (centres undefined) | -1 | -2 | -2 | 17 | 9.7* | 5 | 9 | 8
COc1cccc(/C(O)=C2/C(=O)C(=O)N(c3cc(C)on3)C2c2cccs2)c1 (centres undefined) | 1 | -1 | -5 | -4 | -6 | -3 | . | .
C[C@H](CO)N1C[C@H](C)[C@@H](CN(C)C(=O)Nc2ccc3c(c2)OCCO3)OCc2cn(nn2)CCCC1=O | 8 | 7 | -21 | -10 | -2 | -3 | . | .
O=C1CC(c2ccco2)CC(O)=C1C=Nc1cc(Cl)ccc1O (centres undefined) | -4 | 3 | -212 | 18 | 11* | -158 | -30 | -6
CC(=O)c1cccc(NC(=O)C2=CC(c3cccs3)=NS(=O)(=O)N2C)c1 | 10 | -1 | -7 | -2 | 0 | -3 | . | .
S=c1[nH]nc(-c2cc(-c3ccccc3)n[nH]2)n1/N=C/c1cccc2ccccc12 | 2 | -2 | 0 | -2 | 0 | -1 | . | .
O=C(/C=C/c1ccc(S(=O)(=O)NCc2ccco2)cc1)NCc1ccccc1Cl | 0 | 1 | 4 | 17 | 9.9* | 0 | 0 | 4
O=S(=O)(c1ccc(F)cc1)N1CCC(c2nc3ccccc3o2)CC1 | -5 | 3 | 1 | -2 | -2 | 1 | . | .
